Data published in ChEMBL document CHEMBL1147685, “Synthesis and SAR of 1,9-dihydro-9-hydroxypyrazolo[3,4-b]quinolin-4-ones as novel, selective c-Jun N-terminal kinase inhibitors” (Bioorg Med Chem Lett, 2006).

How the values were obtained:
[1] = molecular target: Mitogen-activated protein kinase 8 (Homo sapiens, UniProt P45983); assay: Inhibition of JNK1
[2] = molecular target: c-Jun N-terminal kinase, JNK (Homo sapiens, UniProt P45983+P53779+P45984); assay: Inhibition of TNF-alpha-stimulated cJun phosphorylation in HepG2 cells; format: functional, cell-based
Procedure, shortened: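 Cell-based ELISA in HepG2 cells detecting phospho-c-Jun after TNFa stimulation. Inhibition of c-Jun phosphorylation read out and expressed as IC50.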

[3] = molecular target: Mitogen-activated protein kinase 9 (Homo sapiens, UniProt P45984); assay: Inhibition of JNK2
Sequence of Mitogen-activated protein kinase 9 (P45984 whole entry): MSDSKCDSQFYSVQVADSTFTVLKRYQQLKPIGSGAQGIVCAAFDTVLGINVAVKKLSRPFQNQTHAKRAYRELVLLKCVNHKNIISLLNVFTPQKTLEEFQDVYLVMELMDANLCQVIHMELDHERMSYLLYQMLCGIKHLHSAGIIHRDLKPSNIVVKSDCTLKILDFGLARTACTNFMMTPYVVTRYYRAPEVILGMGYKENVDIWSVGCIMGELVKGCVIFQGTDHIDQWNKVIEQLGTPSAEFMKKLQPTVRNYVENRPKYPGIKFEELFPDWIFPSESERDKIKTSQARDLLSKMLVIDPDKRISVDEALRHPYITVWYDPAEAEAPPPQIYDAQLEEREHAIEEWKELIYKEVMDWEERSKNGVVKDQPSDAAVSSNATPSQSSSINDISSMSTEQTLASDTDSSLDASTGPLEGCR

[4] = molecular target: MAP kinase p38 (Homo sapiens, UniProt O15264+Q15759+Q16539+P53778); assay: Inhibition of p38; format: protein assay
[5] = molecular target: Mitogen-activated protein kinase 1 (Homo sapiens, UniProt P28482); assay: Inhibition of ERK2
Sequence of Mitogen-activated protein kinase 1 (P28482 whole entry): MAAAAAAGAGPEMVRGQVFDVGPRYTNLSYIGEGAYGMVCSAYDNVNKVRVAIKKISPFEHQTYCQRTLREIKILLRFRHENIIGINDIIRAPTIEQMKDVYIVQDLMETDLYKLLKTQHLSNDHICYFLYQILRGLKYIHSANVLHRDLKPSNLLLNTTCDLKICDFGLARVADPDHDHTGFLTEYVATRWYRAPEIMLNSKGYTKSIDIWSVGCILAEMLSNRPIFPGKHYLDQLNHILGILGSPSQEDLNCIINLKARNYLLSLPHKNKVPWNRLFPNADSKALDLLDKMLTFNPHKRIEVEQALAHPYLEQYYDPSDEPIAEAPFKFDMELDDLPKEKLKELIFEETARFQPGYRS

[6] = Stability in human liver microsome after 30 mins; format: ADME; conditions: liver microsomes, read-out: Stability
Procedure, shortened: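 Parent compound incubated with human liver microsomes for 30 min. Percentage of parent recovered afterwards was measured.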

Sequence of Mitogen-activated protein kinase 8 (P45983 whole entry): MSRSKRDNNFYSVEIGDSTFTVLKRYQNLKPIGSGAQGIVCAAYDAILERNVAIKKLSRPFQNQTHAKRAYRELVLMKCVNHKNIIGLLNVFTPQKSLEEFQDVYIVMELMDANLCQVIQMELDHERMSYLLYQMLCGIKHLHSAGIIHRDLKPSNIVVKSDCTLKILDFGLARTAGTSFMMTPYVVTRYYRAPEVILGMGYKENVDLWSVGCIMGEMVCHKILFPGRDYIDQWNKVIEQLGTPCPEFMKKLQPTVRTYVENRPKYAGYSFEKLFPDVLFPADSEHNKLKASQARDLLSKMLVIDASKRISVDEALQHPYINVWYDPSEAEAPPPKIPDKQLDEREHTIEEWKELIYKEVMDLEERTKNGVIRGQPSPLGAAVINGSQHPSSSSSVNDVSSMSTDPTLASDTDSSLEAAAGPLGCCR

| IC50 [1] | IC50 [2] | SMILES | other results |
| --- | --- | --- | --- |
| > 10 µM | – | Cc1nn(C)c2nc3ccc(Cl)cc3c(O)c12 | – |
| 2.74 µM | > 30 µM | Cn1nc(CCCC(=O)O)c2c(=O)c3cc(Cl)ccc3n(O)c21 | – |
| 7.67 µM | > 30 µM | Cc1nn(CCO)c2c1c(=O)c1cc(Cl)ccc1n2O | – |
| > 10 µM | – | COc1cc(Cl)cc2c(=O)c3c(C(F)(F)F)nn(C)c3n(O)c12 | – |
| – | > 30 µM | Cc1nn(C)c2c1c(=O)c1cc(Cl)ccc1n2O | IC50 [3]: 3.1 µM; IC50 [4]: > 50 µM; IC50 [5]: > 50 µM; remaining at 0.5 h [6]: 100% |
| 0.5 µM | > 30 µM | CCNC(=O)NCCCc1nn(C)c2c1c(=O)c1cc(Cl)ccc1n2O | – |
| 0.29 µM | 0.85 µM | Cn1c2[n+]([O-])c3ccc(Cl)cc3c(=O)c-2c2n1C(=O)NCC2 | – |
| > 10 µM | – | CN(C)c1cc2c(cc1Cl)c(=O)c1c(C(F)(F)F)nn(C)c1n2O | – |
| 7.64 µM | > 30 µM | CCOC(=O)Cn1nc(C)c2c(=O)c3cc(Cl)ccc3n(O)c21 | – |
| > 10 µM | – | Cc1nn(C)c2c1c(=O)c1cc(Cl)ccc1n2OCc1ccccc1 | – |
| 2.78 µM | 10.6 µM | CCOn1c2ccc(Cl)cc2c(=O)c2c(C)nn(C)c21 | – |
| 2.64 µM | > 30 µM | CC(C)c1nn(C)c2c1c(=O)c1cc(Cl)ccc1n2O | – |
| 4.59 µM | 19.4 µM | COn1c2ccc(Cl)cc2c(=O)c2c(C)nn(C)c21 | – |
| > 10 µM | – | COC(=O)c1nn(C)c2c1c(=O)c1cc(Cl)ccc1n2O | – |
| 0.92 µM | > 30 µM | Cc1nn(C)c2c1c(=O)c1cc(Br)ccc1n2O | – |
| 4.19 µM | > 30 µM | CCn1nc(C)c2c(=O)c3cc(Cl)ccc3n(O)c21 | – |

More lines, now with the values behind:

| SMILES | IC50 [1] | IC50 [2] | other results |
| --- | --- | --- | --- |
| Cn1nc(CCC(=O)O)c2c(=O)c3cc(Cl)ccc3n(O)c21 | > 10 µM | – | – |
| CNC(=O)Cn1nc(C)c2c(=O)c3cc(Cl)ccc3n(O)c21 | 8.77 µM | > 30 µM | – |
| Cn1nc(C(F)(F)F)c2c(=O)c3cc(Cl)c(Cl)cc3n(O)c21 | 5.14 µM | > 30 µM | – |
| Cn1nc(CCN)c2c(=O)c3cc(Cl)ccc3n(O)c21 | 2.83 µM | > 30 µM | – |
| Cc1nn(C)c2c1c(=O)c1ccccc1n2O | > 10 µM | – | – |
| Cn1nc(C(C)(C)C)c2c(=O)c3cc(Cl)ccc3n(O)c21 | > 10 µM | – | – |
| CCc1nn(C)c2c1c(=O)c1cc(Cl)ccc1n2O | 0.96 µM | 32 µM | – |
| Cc1nn(CC(=O)O)c2c1c(=O)c1cc(Cl)ccc1n2O | 4.41 µM | > 30 µM | – |
| Cc1nn(C)c2c1c(=O)c1cc(-c3cc[nH]n3)ccc1n2O | > 10 µM | – | – |
| Cc1nn(C)c2c1c(=O)c1cc(Cl)ccc1n2OC(C)C | > 10 µM | – | – |
| Cc1nn(C)c2c1c(=O)c1cc(-c3ccccc3)ccc1n2O | > 10 µM | – | – |
| Cc1nn(C)c2c1c(=O)c1cc(Cl)ccc1n2OC1CCCC1 | > 10 µM | – | – |
| CCCCc1nn(C)c2c1c(=O)c1cc(Cl)ccc1n2O | 0.52 µM | > 30 µM | – |
| CCOC(=O)NCCc1nn(C)c2c1c(=O)c1cc(Cl)ccc1n2O | 0.43 µM | > 30 µM | – |
| Cn1nc(-c2ccc(N)cc2)c2c(=O)c3cc(Cl)ccc3n(O)c21 | > 10 µM | – | – |
| COCCc1nn(C)c2c1c(=O)c1cc(Cl)ccc1n2O | 2.41 µM | 14.7 µM | – |
| Cn1nc(C(F)(F)F)c2c(=O)c3c(Cl)c(Cl)ccc3n(O)c21 | > 10 µM | – | – |
| CCCc1nn(C)c2c1c(=O)c1cc(Cl)ccc1n2O | 1.31 µM | 26.6 µM | – |
| CC(=O)NCCc1nn(C)c2c1c(=O)c1cc(Cl)ccc1n2O | 0.78 µM | > 30 µM | – |
| CNC(=O)CCCc1nn(C)c2c1c(=O)c1cc(Cl)ccc1n2O | 0.75 µM | > 30 µM | – |
